Target: T1, Nitric oxide synthase, inducible (Mus musculus, UniProt P29477)
T1 sequence (P29477 whole entry): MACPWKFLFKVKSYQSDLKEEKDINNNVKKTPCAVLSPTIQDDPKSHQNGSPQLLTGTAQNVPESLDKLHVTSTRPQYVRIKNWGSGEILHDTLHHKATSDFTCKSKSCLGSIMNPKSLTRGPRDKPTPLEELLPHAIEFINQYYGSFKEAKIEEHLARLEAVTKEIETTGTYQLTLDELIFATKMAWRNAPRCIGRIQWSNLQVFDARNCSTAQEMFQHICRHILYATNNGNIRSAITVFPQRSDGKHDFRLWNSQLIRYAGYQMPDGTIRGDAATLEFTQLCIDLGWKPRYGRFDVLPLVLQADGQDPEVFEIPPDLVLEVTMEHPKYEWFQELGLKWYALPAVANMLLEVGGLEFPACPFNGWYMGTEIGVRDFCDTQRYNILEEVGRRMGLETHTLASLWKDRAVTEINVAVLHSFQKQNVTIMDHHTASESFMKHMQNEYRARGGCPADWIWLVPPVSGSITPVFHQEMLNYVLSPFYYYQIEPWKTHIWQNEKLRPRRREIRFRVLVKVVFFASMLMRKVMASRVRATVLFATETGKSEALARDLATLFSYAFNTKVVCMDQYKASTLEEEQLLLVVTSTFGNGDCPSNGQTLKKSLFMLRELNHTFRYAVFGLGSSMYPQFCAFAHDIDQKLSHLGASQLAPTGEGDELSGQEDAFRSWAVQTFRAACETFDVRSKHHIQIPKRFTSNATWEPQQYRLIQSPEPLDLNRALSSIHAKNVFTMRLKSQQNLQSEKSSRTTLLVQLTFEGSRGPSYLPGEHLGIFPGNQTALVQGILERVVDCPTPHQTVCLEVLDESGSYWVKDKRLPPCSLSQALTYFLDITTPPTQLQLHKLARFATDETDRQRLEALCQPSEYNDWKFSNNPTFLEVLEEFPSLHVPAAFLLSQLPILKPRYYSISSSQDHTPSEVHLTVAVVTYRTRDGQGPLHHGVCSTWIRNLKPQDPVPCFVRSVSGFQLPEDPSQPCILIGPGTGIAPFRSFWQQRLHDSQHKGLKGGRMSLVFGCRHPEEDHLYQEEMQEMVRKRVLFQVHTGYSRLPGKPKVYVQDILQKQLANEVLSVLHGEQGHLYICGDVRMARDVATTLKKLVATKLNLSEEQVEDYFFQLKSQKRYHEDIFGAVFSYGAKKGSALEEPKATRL
Test: Inhibition of iNOS induction in mouse RAW264.7 cells assessed as NO production
Procedure, shortened: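 RAW 264.7 cells seeded at 8 × 10⁴ per well in DMEM/10% FBS and grown 2 days. Then exposed to LPS with compound or DMSO for 20 h. Supernatant nitrite measured by Griess reaction (sulfanilamide/NED) at 550 nm minus 620 nm background, quantified against a sodium nitrite standard curve. At least four experiments in triplicate.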

With `COc1cc(C=CC(=O)CC(=O)C=Cc2ccc(O)c(OC)c2)ccc1O` the IC50 was 0.8 µM.

`CC(C)(C)C1=NN(c2cccc(Cl)c2)C(c2ccc(F)c(O)c2)C1` (stereo not given) gave an IC50 of 4.6 µM.

`CC(C)(C)C1=NN(c2ccc(Cl)cc2)C(c2ccc(O)cc2)C1` (stereo not given) gave an IC50 of 7.5 µM.

`Oc1ccc(C2CC(c3cccs3)=NN2c2ccc(Br)cc2)cc1` (stereo not given) showed an IC50 of 3.4 µM.

`Oc1ccc(C2CC(c3cccs3)=NN2c2ccc(C(F)(F)F)cc2)cc1` (stereo not given) was tested, and the IC50 was 2.4 µM.

Reference: BindingDB's records for doi:10.1021/jm500521n (Saarland University, 2014)
